Compound activity: PubChem BioAssay, several laboratories
A selection: hits, their analogues and other compounds. The true share with any hit is near 2.6%.
rCAG binder – r(CAG) repeat RNA binding | AID 651821 | TO-PRO-1 dye displacement fluorescence | 370,000 compounds, 1.3% hits | inhibition, % at 3 µM;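 active = inhibition above the plate cutoff, the mean of all test compounds on that plate plus 3 SD, cut at about 35% in these data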;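 note: 0% = DMSO alone and 100% = 100 µM mitoxantrone as full dye displacement; higher means more dye released from RNA so lower well fluorescence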
NR2E3 ag-1 – agonists of human nuclear receptor NR2E3; Q9Y5X4; GST-NR2E3/biotin-RetCOR TR-FRET, 1536-well; inhibition of corepressor binding, % at 4.78 µM; 320,000 compounds, 0.12% hits;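 active = percent inhibition above the cutoff of mean plus 3 SD of all tested compounds, set per screening campaign, cut at about 20% in these data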;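 note: 0% = DMSO wells and 100% = biotin wells as full block of FRET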
Target sequence (Q9Y5X4 whole entry, looked up): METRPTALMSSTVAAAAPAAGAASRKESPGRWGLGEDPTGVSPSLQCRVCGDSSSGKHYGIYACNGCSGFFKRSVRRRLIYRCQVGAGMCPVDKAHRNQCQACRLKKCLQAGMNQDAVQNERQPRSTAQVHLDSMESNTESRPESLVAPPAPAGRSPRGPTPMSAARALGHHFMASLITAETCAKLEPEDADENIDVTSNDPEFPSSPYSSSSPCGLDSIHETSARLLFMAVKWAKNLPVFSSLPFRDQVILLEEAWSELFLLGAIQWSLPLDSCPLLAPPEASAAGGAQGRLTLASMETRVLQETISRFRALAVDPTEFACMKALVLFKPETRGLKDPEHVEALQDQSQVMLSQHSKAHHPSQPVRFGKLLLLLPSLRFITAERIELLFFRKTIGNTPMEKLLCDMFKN
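System: GST-tagged NR2E3 plus biotinylated RetCOR corepressor; Buffer or medium: pH 7.5 Tris-based buffer; Probe or stimulus: RetCOR corepressor, biotinylated, 7 nM; Doses: compound at 4.8 µM, single dose; Schedule: 5 h incubation at 4 °C; Technique: time-resolved FRET; Evaluation: percent inhibition of TR-FRET ratio; Replication: one well per compound, singlicate testing.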
NR1D1 modulator – modulators of human Rev-erb alpha DNA binding | P20393 | Rev-erbα–FITC-DNA binding, fluorescence polarization, 90 min | activity, % at 10 µM | 370,000 compounds, 0.79% hits;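 active = activity above about 14%, limit read from the data; passing the limit was not always enough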;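 note: 0% = DMSO wells with 35 nM protein and 100% = DMSO wells with 750 nM protein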
NR2E3 ag-2 – human photoreceptor-specific nuclear receptor agonism; Q9Y5X4; CHO-S Gal4-NCOR/VP16-NR2E3 two-hybrid, luciferase; inhibition of corepressor binding, % at 3.98 µM; 360,000 compounds, 0.35% hits; AID 602229;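 active = inhibition above the mean of all tested compounds plus 3 SD, cut at about 70% in these data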;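 note: 0% = DMSO with NR2E3 transfected cells and 100% = cells lacking NR2E3 construct; higher means lower luciferase signal from less NR2E3 corepressor binding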
PG9 Ab binder – small molecules binding HIV-1 gp120 antibody PG9; inhibition, % at 6.7 µM; TR-FRET gp120-PG9 antibody binding; 360,000 compounds, 0.43% hits; AID 624416; in the data active = inhibition above about 8.5%
rCAG bind conf – r(CAG) RNA repeat binding, confirmation; shares compounds with rCAG binder; TO-PRO-1 dye displacement fluorescence; inhibition, % at 3 µM; 4,300 compounds, 70% hits; AID 652065;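 active = inhibition above a per-plate cutoff, the mean inhibition of sample wells plus 3 SD, cut at about 35% in these data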;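 note: loss of TO-PRO-1 fluorescence as compound displaces dye from 1x1 AA loop RNA; 0% = DMSO only wells and 100% = 100 µM mitoxantrone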
dCAG dye counter – counter-screen for rCAG RNA binders: DNA CAG dye complex inhibitors; shares compounds with rCAG binder; d(CAG) DNA oligo TO-PRO-1 dye displacement, fluorescence; inhibition, % at 3 µM; 4,300 compounds, 94% hits;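 active = inhibition above its plate's cutoff, the mean test-well inhibition plus 3 SD, cut at about 4.8% in these data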;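 note: 0% = DNA dye mix with DMSO and 100% = 100 µM mitoxantrone; hits displace the dye from DNA and so lower well fluorescence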
* = called active by the depositor; nt = no result shown.

SMILES	rCAG binder	NR2E3 ag-1	NR1D1 modulator	NR2E3 ag-2	PG9 Ab binder	rCAG bind conf	dCAG dye counter
O=C(O)CCC(=O)Nc1ccc(-c2csc(Nc3cccc4ccccc34)n2)cc1	49.4*	1.4	3.4	-7.6	-3.4	49.0*	18.0*
CC1CCN(C(=O)COC(=O)CCC(=O)c2ccc(Cl)cc2)CC1	-0.3	nt	4.0	-26.4	1.0	nt	nt
COc1ccccc1Cc1c(-c2cccc(Cl)c2)nc2ccc(Br)cn12	38.0*	nt	4.6	-22.5	0.0	22.2	4.2
CC(=O)Nc1cccc(-c2nc3ccccc3o2)c1	-1.8	2.4	-1.2	-60.5	-0.2	nt	nt
O=C(NCc1ccc(OC(F)(F)F)cc1)C1CC(c2ccc(C(F)(F)F)cc2)=NO1 (stereo not given)	-3.6	3.2	-7.7	20.4	-0.6	nt	nt
CC1NC(=O)c2cc3ccccc3cc2-n2c1nc1cc(F)ccc1c2=O (stereo not given)	2.0	nt	5.2	-19.7	0.3	nt	nt
COc1ccccc1-c1nc(SCC(=O)NCC2CCCO2)c2c(=O)n(C)c(=O)n(C)c2n1 (stereo not given)	nt	-3.1	nt	nt	nt	nt	nt
CC(=O)Nc1ccc(-c2nn[nH]n2)cc1	-0.3	-0.8	-3.7	4.9	-2.0	nt	nt
S=c1[nH]nc(-c2ccco2)n1/N=C/c1ccc(Cl)cc1Cl	35.0*	1.1	-3.7	-0.3	-1.8	63.5*	19.2*
Cc1cc(C)c(C)c(OCCOCCNCc2ccccc2)c1	-1.7	-6.6	-5.3	-22.3	-1.3	nt	nt
Cc1cccc(NC(=O)COc2ccc(/C=C\c3[nH]c(=O)[nH]c(=O)c3[N+](=O)[O-])cc2)c1	86.6*	3.5	-5.3	-16.4	-1.7	87.5*	65.9*
CCCCCCCCOC(=O)c1cc([N+](=O)[O-])c(Sc2ncnc3nc[nH]c23)c([N+](=O)[O-])c1	37.5*	nt	1.6	-12.0	0.6	40.2*	18.9*
CN1C[C@@H]2[C@@H]3C(=O)N(C)C(=O)[C@@H]3[C@](C)(C1=O)N2C(=O)c1ccc(Cl)cc1	0.9	nt	-7.0	-13.9	0.4	nt	nt
CCOc1cc(/C=C2/SC(=S)N(Cc3ccccc3)C2=O)ccc1O	37.0*	2.0	4.7	5.3	-3.2	42.2*	23.6*
CCCCc1ccc(NC(=O)CSCc2cc(=O)[nH][nH]2)cc1	42.4*	1.8	-1.3	-12.5	-3.6	14.6	4.5*
Cc1cn(CC(=O)NCc2ccccc2)c(=O)[nH]c1=O	2.1	nt	3.7	-20.9	-0.2	nt	nt
CCCCCCC(=O)OCC(=O)c1ccc2c(c1)NC(=O)CO2	2.4	0.9	8.8	-9.3	-0.3	nt	nt
Clc1cccc(Cc2c(-c3ccccc3)nc3ccc(Cl)cn23)c1	35.7*	nt	-3.9	-17.4	1.5	19.2	5.5*
CC(C)N1C(=O)S/C(=C/c2ccccc2OCc2ccc(C(=O)O)cc2)C1=O	54.9*	0.2	0.6	8.7	-2.1	55.5*	17.1*
O=C1c2ccccc2C(Nc2cccnc2)N1Cc1ccccc1Cl (stereo not given)	1.7	3.4	4.0	-8.0	-1.4	nt	nt
Cc1ccccc1S(=O)(=O)N1[C@@H](c2ccccc2)C(C(=O)O)=CC[C@H]1c1ccc(Cl)cc1	65.4*	-2.6	6.8	7.3	-0.3	74.0*	36.4*
O=C1Nc2ccc3sc4ccccc4c3c2C1=O	36.3*	4.0	-1.3	-15.6	-15.4	17.3	13.9*
CCc1cc2c(nc1CC)CCCN2S(=O)(=O)c1ccc(F)cc1	1.5	nt	2.8	nt	-1.8	nt	nt
Cc1nc(Nc2nc(CSc3nc4ccccc4[nH]3)cc(=O)[nH]2)nc2ccccc12	41.4*	-0.6	3.2	31.6	1.1	31.6	21.3*
Cc1ccc([N+](=O)[O-])cc1S(=O)(=O)Nc1cccc(S(=O)(=O)Nc2ccccc2C(=O)O)c1	45.8*	nt	13.2	-5.1	-1.1	37.6*	9.3*
SMILES	rCAG binder	NR2E3 ag-1	NR1D1 modulator	NR2E3 ag-2	PG9 Ab binder	rCAG bind conf	dCAG dye counter
COC(=O)C1CCN(C(=O)c2cc(-c3ccco3)nc3ccccc23)CC1	41.3*	nt	-36.1	13.6	-1.4	27.5	15.0*
CCC(Sc1nc(-c2cccc(OC)c2)c(C#N)c(=O)[nH]1)C(=O)Nc1nnc(C(C)C)s1 (stereo not given)	75.3*	5.5	-2.9	-18.8	7.5	74.8*	38.2*
COc1cccc(NC(=O)C2CCN(S(=O)(=O)c3ccc(N4CCCC4=O)cc3)CC2)c1	0.8	nt	-0.8	8.6	-0.4	nt	nt
CC(C)CNc1ncnc2c1ncn2[C@H]1CN(Cc2cccc3ccccc23)C[C@@H](CO)O1	2.7	nt	7.3	-12.9	-3.0	nt	nt
Cc1noc(NS(=O)(=O)c2ccc(NC(=O)c3cccc(S(=O)(=O)N(C)c4ccccc4)c3)cc2)c1C	73.0*	nt	2.2	-9.5	-2.2	81.2*	36.8*
COc1cccc(CNS(=O)(=O)c2ccccc2Br)c1	3.8	nt	-8.4	nt	0.6	nt	nt
CCN(CC)C(=O)c1ncn2c1C(=O)N[C@H](C)C2	-1.7	nt	4.5	nt	0.1	nt	nt
O=C(C1=C(O)C(=O)N(CCc2ccccc2)C1c1cccs1)c1ccco1 (stereo not given)	9.5	10.3	-2.2	3.9	2.7	nt	nt
O=C(N/N=C/c1ccc(O)c(O)c1O)/C(=C/c1ccc([N+](=O)[O-])cc1)NC(=O)c1ccccc1	65.9*	1.3	1.6	-26.3	-0.4	66.0*	32.5*
N#CCC(=O)Nc1sc2c(c1C(N)=O)CCCC2	35.0*	5.4	-0.2	-20.3	-0.8	3.5	4.5*
CCCn1c(N)c(N2CCCCC2)c(=O)n(CC(=O)Nc2cccc(S(=O)(=O)N(C)C)c2)c1=O	3.2	nt	2.2	-6.6	-0.2	nt	nt
Cc1nn(Cc2ccc(C(=O)NN)cc2)c(C)c1Cl	0.8	0.1	1.1	-3.2	0.1	nt	nt
CCOc1ccc(N/C(SCc2cccc([N+](=O)[O-])c2)=C(/C#N)C(N)=O)cc1	2.0	1.1	-2.5	-28.9	-0.2	nt	nt
CCc1ccc(C(=O)/C=C/c2ccc([N+](=O)[O-])o2)cc1	38.0*	2.7	-3.3	-12.3	-0.7	17.3	11.1*
COc1ccc(/C=N\NC(=O)c2cc(O)c(O)c(O)c2)cc1COc1ccc(C(=O)OCC(C)C)cc1	49.8*	1.8	3.2	-10.4	0.5	56.1*	35.2*
NC(=O)c1c(NC(=O)COC(=O)c2ccc(O)c(Cl)c2)sc2c1CCCC2	39.2*	nt	0.2	-11.3	-2.3	42.5*	15.4*
